Data from PubChem BioAssay AID651787 (The Scripps Research Institute Molecular Screening Center, 2012).
In all, about 2,400 compounds went through this assay and about 1,200 (50%) were called active.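 The calls were made as follows: active = activation above the run cutoff, the mean activation over all tested wells plus 3 SD (cut at about 12% in these data); inactive = the rest.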 The set was probably picked from earlier hits. Not all results are given here.

Assay: calcium rise in parental Ga16 cells – cell-based, fluorescence, CHO-Ga16 parental line, counter-screen for hTAAR1 agonist project (AID 651787)
Conditions: Fluo-8 calcium fluorescence, at 3 µM, hits give high values, normalized to maximal ATP response, DMSO zero
How it was run: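 Test system: CHO-Gα16 parental cells without hTAAR1 / Quantity: 750 cells per well / Detection: Fluo-8 calcium dye fluorescence, excitation 470-495 nm, emission 515-575 nm / Benchmarks: DMSO (0%) and EC100 ATP (100%) / Schedule: 17-24 h seeding, dye 75 min 37 °C, 30 min RT / Read-out basis: percent activation from max/basal fluorescence ratio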
In the case of `O=C1NC(=O)N(Cc2ccco2)C(=O)/C1=C\c1ccc(-c2ccc(F)cc2)o1`, the activation is reported as 21.1% (active). In the case of `COc1ccc(Br)cc1CNCCc1cccc(Cl)c1`, the activation is reported as 17.7% (active). For `CCC(=NCCc1ccccc1)c1c(O)n(C2CCCCC2)c(=O)[nH]c1=O`, the activation was 4.36% (inactive). In the case of `NCC(O)c1ccc(O)cc1` (centres undefined), the activation is reported as 1.74% (inactive). For `CCCCC(=O)N/N=C/c1c(O)n(CC)c(=S)n(CC)c1=O`, the activation was 90.1% (active). For `CC(Cc1ccccc1)NC=O` (centres undefined), the activation was 6.88% (inactive). In the case of `Cc1cccc(N2C(=O)NC(=O)/C(=C\c3cnn(-c4ccccc4)c3)C2=O)c1`, the activation is reported as 25.1% (active). In the case of `Clc1ccc2nc3c(c(-c4ccccc4)c2c1)CNCC3`, the activation is reported as 3.65% (inactive). With `c1ccc(CCNC2CCCCCC2)cc1` the activation was 0.13% (inactive).
